Measurements published in ChEMBL document CHEMBL4699638, “A Multipronged Approach Establishes Covalent Modification of β-Tubulin as the Mode of Action of Benzamide Anti-cancer Toxins” (J Med Chem, 2020).
Calls of active or inactive are those of the source. The calls are words filed in the database; no cut-off is given here.

What was measured:
[1] = (§1) Anticancer activity against mouse 319N1 cells assessed as reduction in cell viability measured after 72 hrs by celltiter-glo assay; type: functional, cell-based; details: 319N1, 72 h
In short: (§2)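 Cells seeded in duplicate at 10,000 per well in DMEM with 5% FBS and incubated overnight. Compounds were then added as a 10-point dose response. After 72 h, viability was read by CellTiter-Glo luminescence, with the reagent diluted 1:1 in PBS/1% Triton-X. Values were normalized to DMSO-treated cells and IC50 was derived from curve fitting.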

[2] = test system: 518T2; assay: Binding affinity to beta-tubulin in mouse 518T2 cells at 0.1 to 50 uM measured after 1.5 hrs using Alexa Fluor 532 dye by copper-mediated click reaction based SDS PAGE analysis; type: cell-based; details: dose microM 0.1-50, time 1.5 hrs
In short: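 Competition assay in 518T2 cells (1 million per well, DMEM with 5% FBS). Test analogs in DMSO were dispensed first at 100 nM to 50 μM and the cells plated onto them. The next day, alkyne probe (5 μM) was added for 1.5 h at 37 °C. Lysis was in 1% SDS HEPES buffer, followed by a click reaction with fluorescent azide, SDS-PAGE, and EC50 from displacement of the p50 band.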

[3] = test system: 319N1; assay: as §1; type: functional, cell-based; in short: as §2
[4] = test system: NCI-H2107; assay: Anticancer activity against human NCI-H2107 cells assessed as reduction in cell viability measured after 72 hrs by celltiter-glo assay; type: functional, cell-based
[5] = test system: NCI-H128; assay: Anticancer activity against human NCI-H128 cells assessed as reduction in cell viability measured after 72 hrs by celltiter-glo assay; type: functional, cell-based
[6] = test system: NCI-H889; assay: Anticancer activity against human NCI-H889 cells assessed as reduction in cell viability measured after 72 hrs by celltiter-glo assay; type: functional, cell-based
[7] = Anticancer activity against mouse 518T2 cells assessed as reduction in cell viability measured after 72 hrs by celltiter-glo assay; type: functional, cell-based; details: 518T2, 72 h; in short: as §2
[8] = Anticancer activity against mouse 984NA cells assessed as reduction in cell viability measured after 72 hrs by celltiter-glo assay; type: functional, cell-based; in short: as §2
[9] = organism: Bos taurus; assay: Binding affinity to bovine brain beta-tubulin assessed as reduction in microtubule growth at 0.5 uM measured up to 30 mins by microscopic analysis; type: tissue-based; details: time min <=30
In short: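 Microtubule growth from brain tubulin was imaged by time-lapse DIC microscopy at 30 °C on biotinylated GMPCPP seeds bound to neutravidin coverslips. Frames were taken every 50 ms and averaged in batches of 30; recordings ran about 30 min. Growth rates were quantified per microtubule.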

[10] = molecular target: Tubulin beta-3 chain (Homo sapiens) (UniProt Q13509); assay: Binding affinity to recombinant human C-terminal His-tagged beta3-tubulin expressed in insect cells assessed as reduction in microtubule growth by measuring microtubule growth rate at 1 uM measured up to 30 mins by microscopic analysis (reference value: 0.83 micrometer/min); details: time min <=30
Tubulin beta-3 chain (Homo sapiens), sequence (Q13509 whole entry): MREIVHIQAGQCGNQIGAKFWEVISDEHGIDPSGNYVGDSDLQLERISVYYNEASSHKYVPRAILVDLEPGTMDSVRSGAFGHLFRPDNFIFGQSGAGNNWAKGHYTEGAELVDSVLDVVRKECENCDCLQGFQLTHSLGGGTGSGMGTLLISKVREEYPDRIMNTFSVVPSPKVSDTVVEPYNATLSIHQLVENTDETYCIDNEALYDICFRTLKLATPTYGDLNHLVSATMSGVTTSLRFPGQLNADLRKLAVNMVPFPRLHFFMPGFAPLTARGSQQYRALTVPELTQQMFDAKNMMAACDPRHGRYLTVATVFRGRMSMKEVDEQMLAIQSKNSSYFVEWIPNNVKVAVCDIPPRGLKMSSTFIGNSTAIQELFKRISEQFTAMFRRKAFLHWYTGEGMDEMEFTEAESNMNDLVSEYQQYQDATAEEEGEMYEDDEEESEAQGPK
In short: (§3)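 Human αβ-tubulin (TUBA1B plus TUBB3 with cleavable C-terminal His-tag) was expressed in Tni insect cells. It was purified by Ni-affinity, TEV cleavage and anion exchange, then kept in BRB80 with 50 μM GTP. Growth was measured by DIC time-lapse at 30 °C on GMPCPP seeds in 144 mM PIPES pH 6.9 buffer with 1 mM GTP and 4% DMSO, over about 30 min. Compound was tested at 1, 5 and 10 μM; growth rates were measured per microtubule over two trials.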

[11] = molecular target: Tubulin beta-3 chain (Homo sapiens) (UniProt Q13509); assay: Binding affinity to recombinant human C-terminal His-tagged beta3-tubulin expressed in insect cells assessed as reduction in microtubule growth measured up to 30 mins by microscopic analysis; details: dose microM 1-10, time min <=30; in short: as §3
[12] = molecular target: Tubulin beta-3 chain (Homo sapiens) (UniProt Q13509); assay: Binding affinity to recombinant human C-terminal His-tagged beta3-tubulin expressed in insect cells assessed as reduction in microtubule growth by measuring microtubule growth rate at 10 uM measured up to 30 mins by microscopic analysis (reference value: 0.83 micrometer/min); details: time min <=30; in short: as §3
[13] = test system: 518T2; assay: Binding affinity to beta-tubulin in mouse 518T2 cells at 0.05 to 50 uM measured after 1.5 hrs using Alexa Fluor 532 dye by copper-mediated click reaction based SDS PAGE analysis; type: cell-based; details: dose microM 0.05-50, time 1.5 hrs
In short: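 518T2 cells were plated at 1 million per well in DMEM with 5% FBS. The next day, alkyne probe in DMSO was added at 50 nM to 50 μM for 1.5 h at 37 °C in 5% CO2. Cells were washed, lysed in 1% SDS buffer (50 mM HEPES pH 7.4, 10 mM KCl, 2 mM MgCl2, benzonase), click-reacted with Alexa Fluor 532 azide and resolved by SDS-PAGE fluorescence.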

[14] = molecular target: Tubulin beta-5 chain (Mus musculus) (UniProt P99024); assay: Binding affinity to beta5-tubulin (217 to 241 residues) in mouse 518T2 cells measured after 1.5 hrs by LC-MS/MS analysis; type: cell-based
Tubulin beta-5 chain (Mus musculus), sequence (P99024 whole entry, the tested form may be a part): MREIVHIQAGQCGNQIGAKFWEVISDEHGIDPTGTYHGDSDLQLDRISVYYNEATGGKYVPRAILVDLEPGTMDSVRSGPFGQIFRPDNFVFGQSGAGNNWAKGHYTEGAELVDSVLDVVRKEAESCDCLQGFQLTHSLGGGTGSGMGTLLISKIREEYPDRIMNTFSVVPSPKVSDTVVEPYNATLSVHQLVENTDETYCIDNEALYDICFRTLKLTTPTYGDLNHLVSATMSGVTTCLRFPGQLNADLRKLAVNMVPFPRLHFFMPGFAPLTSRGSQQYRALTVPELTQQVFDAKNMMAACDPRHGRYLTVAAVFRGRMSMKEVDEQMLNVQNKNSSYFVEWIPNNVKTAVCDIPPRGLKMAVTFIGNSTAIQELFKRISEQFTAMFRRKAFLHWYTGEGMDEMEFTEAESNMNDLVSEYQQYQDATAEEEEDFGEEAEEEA
In short: (§4)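 518T2 cells were grown at large scale (100 mg protein per condition) and treated with covalent or non-covalent alkyne probe. Lysates were clicked to 100 μM diazo biotin azide, acetone-precipitated, resolubilized in 4% SDS/PBS, and captured on streptavidin beads for 1 h at 25 °C. Eluates were run on silver-stained SDS-PAGE or analyzed by nano-LC-MS/MS (Orbitrap, HCD). Peptide abundance was normalized to the non-covalent probe sample.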

[15] = test system: 518T2; assay: Binding affinity to beta-tubulin in mouse 518T2 cells measured after 1.5 hrs using diazo biotin azide dye by silver staining based based SDS PAGE analysis; type: cell-based; in short: as §4
[16] = molecular target: Tubulin beta-5 chain (Mus musculus) (UniProt P99024); assay: Binding affinity to beta5-tubulin in mouse 518T2 cells measured after 1.5 hrs by LC-MS/MS analysis; type: cell-based; in short: as §4
[17] = test system: 518T2; assay: Cell cycle arrest in mouse 518T2 cells assessed as increase in accumulation at G2/M-phase at 300 nM measured after 24 hrs by propidium iodide staining based flow cytometry; type: functional
In short: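 518T2 murine SCLC cells were exposed for 24 h to compound (300 nM) or DMSO vehicle. Cell cycle distribution was then read by flow cytometry.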

[18] = test system: 518T2; assay: Binding affinity to beta-tubulin in mouse 518T2 cells measured after 1.5 hrs using Alexa Fluor 532 dye by copper-mediated click reaction based SDS PAGE analysis; type: cell-based
In short: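 Competition format in 518T2 murine SCLC cells, 1 million per well in DMEM with 5% FBS. Analogs in DMSO (100 nM to 50 μM) were dispensed first and cells plated onto them. Next day alkyne probe 24 (5 μM) was added for 1.5 h at 37 °C, 5% CO2. EC50 was taken from displacement of the 50 kDa band.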

[19] = test system: 319N1; assay: Anticancer activity against mouse 319N1 clone E cells assessed as reduction in cell viability measured after 72 hrs by celltiter-glo assay; type: functional, cell-based; in short: as §2
[20] = test system: 319N1; assay: Anticancer activity against mouse 319N1 clone C cells assessed as reduction in cell viability measured after 72 hrs by celltiter-glo assay; type: functional, cell-based; in short: as §2
[21] = test system: 319N1; assay: Anticancer activity against mouse 319N1 clone D cells assessed as reduction in cell viability measured after 72 hrs by celltiter-glo assay; type: functional, cell-based; in short: as §2
[22] = test system: 319N1; assay: Anticancer activity against mouse 319N1 clone A cells assessed as reduction in cell viability measured after 72 hrs by celltiter-glo assay; type: functional, cell-based; in short: as §2
[23] = test system: 319N1; assay: Anticancer activity against mouse 319N1 clone B cells assessed as reduction in cell viability measured after 72 hrs by celltiter-glo assay; type: functional, cell-based; in short: as §2
[24] = test system: 319N1; assay: Anticancer activity against Msh2-deficient mouse 319N1 cells assessed as reduction in cell viability measured after 72 hrs by celltiter-glo assay; type: functional, cell-based; in short: as §2

O=C(c1ccc(Cl)c([N+](=O)[O-])c1)N1CCN(c2ccc(F)cc2)CC1
IC50 [1]: 21000 nM

O=C(c1ccc(Cl)c([N+](=O)[O-])c1)N1CCN(c2ccccc2Cl)CC1
beta-tubulin binding (probe competition, active/inactive) [2]: Active | IC50 [1]: 2950 nM

O=C(c1ccc(Cl)cc1)N1CCN(c2ccccc2)CC1
Activity [3]: inactive

Cc1ccc(N2CCN(C(=O)c3ccc(Cl)c([N+](=O)[O-])c3)CC2)c(C)c1
IC50 [1]: 6990 nM

Cc1ccc(Cl)cc1N1CCN(C(=O)c2cc(Cl)cc([N+](=O)[O-])c2)CC1
IC50 [1]: 4870 nM

Cc1cccc(N2CCN(C(=O)c3ccc(Cl)c([N+](=O)[O-])c3)CC2)c1
beta-tubulin binding (probe competition, active/inactive) [2]: Active | IC50 [1]: 1420 nM

O=C(c1ccc(Cl)c([N+](=O)[O-])c1)N1CCN(c2ccccc2)CC1
Activity [4]: Active | Activity [5]: Active | Activity [6]: Active | beta-tubulin binding (probe competition, active/inactive) [2]: Active | IC50 [1]: 3210 nM | IC50 [7]: 3210 nM | IC50 [8]: 3210 nM

O=C(c1ccc(Cl)c([N+](=O)[O-])c1)N1CCN(c2cccc(Br)c2)CC1
beta-tubulin binding (probe competition, active/inactive) [2]: Active | IC50 [1]: 866 nM

COc1cc(OC)cc(N2CCN(C(=O)c3ccc(C=O)c([N+](=O)[O-])c3)CC2)c1
Activity [9]: Active | Activity [10]: 0.67 um/min | IC50 [1]: 127 nM | Activity [11]: Dose-dependent effect | Activity [12]: 0.31 um/min

O=C(c1ccc(Cl)c([N+](=O)[O-])c1)N1CCN(c2cccc(Cl)c2)CC1
IC50 [1]: 694 nM

C#CCOc1cccc(N2CCN(C(=O)c3ccc(Cl)c([N+](=O)[O-])c3)CC2)c1
Activity [13]: Active | Activity [14]: Active | Activity [15]: Active | Activity [16]: Active | IC50 [1]: 1190 nM

Cc1ccc(Cl)cc1N1CCN(C(=O)c2ccc(OC(F)(F)F)c([N+](=O)[O-])c2)CC1
IC50 [1]: 20 nM

Cc1ccc(Cl)cc1N1CCN(C(=O)c2ccc(Cl)cc2[N+](=O)[O-])CC1
IC50 [1]: 17000 nM

COc1cc2c(c(OC)c1OC)-c1ccc(OC)c(=O)cc1[C@@H](NC(C)=O)CC2
Activity [17]: Active | inhibition [18]: Dose-dependent effect

N#Cc1cccc(N2CCN(C(=O)c3ccc(Cl)c([N+](=O)[O-])c3)CC2)c1
IC50 [1]: 593 nM

COc1cc([C@@H]2c3cc4c(cc3[C@@H](O[C@@H]3O[C@@H]5CO[C@@H](C)O[C@H]5[C@H](O)[C@H]3O)[C@H]3COC(=O)[C@H]23)OCO4)cc(OC)c1O
Activity [19]: Active | Activity [20]: Active | Activity [21]: Active | Activity [22]: Active | Activity [23]: Active | Activity [24]: Active
